TAAR1 agonist: agonists of human TAAR1 | CHO RD-HGA16 TAAR1, Fluo-8 calcium fluorescence; vehicle wells 0%, saturating PEA agonist 100% | Q96RJ0 | hit rate 0.99% among 360,000 | AID 624467 | activation, % at 3 µM;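 active = activation above the mean activation of all test compounds in the run plus 3 SD, cut at about 38% in these data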
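test system = CHO RD-HGA16 cells carrying human TAAR1 plus Gα16 | schedule = 17-24 h seeding, 75 min 37 °C dye, 30 min RT | compound dosing = 3 µM single concentration | control set = DMSO and PEA EC100 | replicates = n 1 | signal = Fluo-8 fluorescence, 5 s baseline then 140 s kinetic read | measure = percent activation vs PEA EC100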
GPR7 antagonist: blocks human GPR7 receptor signaling. GPR7-expressing cells, fluorescence antagonist assay. P48145. AID 1861. inhibition, % at 4.4 µM. hit rate 1.1% among 290,000; in the data active = inhibition above about 16%, passing the limit was not always enough;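 also: cells stimulated with the agonist NPW; 0% = agonist with vehicle and 100% = vehicle without agonist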
CHO parental Ca: signal in parental CHO cells, OX1R antagonist counter-screen. hit rate 0.63% among 330,000. AID 463079. parental CHO-K1, ATP-induced calcium, Fluo-8 fluorescence. inhibition, % at 5.6 µM;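 active = inhibition above that plate's mean sample inhibition plus 3 SD, cut at about 26% in these data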;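 also: 0% = ATP-challenged DMSO wells and 100% = DMSO wells without ATP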
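Material: Parental CHO cells | Reagent: ATP | Compound dosing: Single nominal dose of 5.6 µM per compound | Detection: Intracellular calcium via Fluo-8 no-wash fluorescent dye | Read-out: % inhibition of ATP-induced calcium mobilization | Benchmarks: Low control ATP plus DMSO, high control DMSO only | Replicates: Singlicate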
OX1R antag-1: antagonists of human orexin 1 receptor (OX1R); inhibition, % at 6.6 µM; hit rate 1.8% among 330,000; OX1R-expressing cells, FRET antagonist read-out; AID 485270; in the data active = inhibition mostly above about 38%, no sharp cut-off; inactive = mostly below about 40%;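 also: 0% = agonist challenge alone and 100% = reference antagonist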
Target sequence (O43613 whole entry, looked up): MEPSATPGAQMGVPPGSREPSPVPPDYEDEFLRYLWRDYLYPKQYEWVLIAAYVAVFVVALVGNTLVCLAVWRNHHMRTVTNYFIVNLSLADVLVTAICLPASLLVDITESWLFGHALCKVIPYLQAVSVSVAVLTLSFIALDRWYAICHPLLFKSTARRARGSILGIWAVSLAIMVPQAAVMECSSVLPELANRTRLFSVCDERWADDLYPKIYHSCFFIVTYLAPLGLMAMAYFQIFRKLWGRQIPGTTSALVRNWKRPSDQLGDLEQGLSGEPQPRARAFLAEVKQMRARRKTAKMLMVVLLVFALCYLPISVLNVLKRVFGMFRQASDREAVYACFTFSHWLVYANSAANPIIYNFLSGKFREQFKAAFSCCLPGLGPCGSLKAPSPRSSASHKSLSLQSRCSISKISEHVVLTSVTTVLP
OX1R antag-2: blocks the human orexin 1 receptor. CHO/OX1R cells, Fluo-8 calcium fluorescence, orexin A. inhibition, % at 5 µM. hit rate 0.43% among 330,000. AID 434989;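 active = inhibition above its plate's threshold, mean inhibition of all tested compounds on the plate plus 3 SD, cut at about 37% in these data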;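 also: 0% = orexin A challenge wells and 100% = SB-334867-A antagonist wells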
TAAR1 antagonist: antagonists of human TAAR1; Q96RJ0; CHO RD-HGA16 TAAR1, Fluo-8 calcium fluorescence, antagonist; inhibition, % at 3 µM; hit rate 1.5% among 360,000;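 active = inhibition above a per-plate cutoff, the mean inhibition of test compounds on that plate plus 3 SD, cut at about 49% in these data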;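 also: 0% = DMSO plus EC80 beta-PEA response and 100% = DMSO alone without agonist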
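Test system – hTAAR1-expressing CHO RD-HGA16 cells, Gα16-coupled · Reagent – β-PEA at EC80 concentration, post-compound challenge · Compound dosing – 3 µM, single point · Timing – 140 s kinetic read after compound, 140 s after agonist · Detection – Fluo-8 intracellular calcium dye fluorescence, real-time kinetic reads · Control set – DMSO and EC80 PEA controls · Repeats – n of 1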
nonsel antag count: counter-screen for TAAR1 antagonists: nonselective antagonists; shares compounds with TAAR1 antagonist; counterscreen cell line, calcium fluorescence, antagonist mode; inhibition, % at 3 µM; hit rate 77% among 2,400; AID 651780; in the data active = inhibition above about 22%;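 also: CHO-Ga16 host cells stimulated with ATP at an EC80 level; 0% = agonist EC80 plus vehicle and 100% = vehicle without agonist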
TAAR1 ant conf: confirmation of human TAAR1 antagonists; shares compounds with TAAR1 antagonist; TAAR1-expressing cells, fluorescence antagonist read-out; inhibition, % at 3 µM; hit rate 40% among 2,400; in the data active = inhibition above about 49%;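 also: CHO-Ga16 host cells challenged with agonist PEA near its EC80; 0% = agonist at EC80 plus vehicle and 100% = vehicle with no agonist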
Ga16 nonsel ag: nonselective Ga16 agonist in TAAR1 antagonist counter-screen. activation, % at 3 µM. shares compounds with TAAR1 antagonist. AID 651953. Ga16-expressing cells, calcium fluorescence, agonist counterscreen. hit rate 18% among 2,400; in the data active = activation above about 12%;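 also: 0% = vehicle wells and 100% = saturating stimulus response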
TAAR1 ag count: TAAR1 agonism, antagonist counter-screen. activation, % at 3 µM. shares compounds with TAAR1 antagonist. hTAAR1 cell line, fluorescence activation, agonist mode. AID 651955. hit rate 2% among 2,400; in the data active = activation above about 37%;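 also: CHO cells stably expressing TAAR1 with calcium dye readout; 0% = DMSO vehicle and 100% = full agonist response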
Numbers without * were called inactive; . = no result given; ! = a repeat was not active. Shown are actives, neighbours in structure and some others; about 4.6% of the full set was active somewhere.

SMILES | TAAR1 agonist | GPR7 antagonist | CHO parental Ca | OX1R antag-1 | OX1R antag-2 | TAAR1 antagonist | nonsel antag count | TAAR1 ant conf | Ga16 nonsel ag | TAAR1 ag count
CCOc1ccc(Cn2c(=O)oc3ccccc32)cc1 | 1.3 | -8.7 | . | . | . | -8.7 | . | . | . | .
COc1cc(C(=O)N/N=C/c2ccc(OC(=O)c3cccc(C)c3)cc2)ccc1O | 15.2 | -17.2 | . | . | . | 79.5* | 39.5* | 62.5* | 12.6* | 30.0
COc1cccc(NC(=O)c2cc(-c3ccccn3)nc3ccccc23)c1 | 18.0 | . | -17.6 | 11.3 | -6.9 | 56.3* | 27.9* | 42.4 | 6.7 | 3.6
CN1CCN(CC(=O)Nc2nc(-c3ccccc3)cs2)CC1 | -1.1 | -0.1 | 5.0 | 9.1 | -9.8 | -13.7 | . | . | . | .
COc1cc(CNCCc2c[nH]c3ccccc23)ccc1OCc1ccccc1F | 9.3 | 23.7 | 6.3 | 7.1 | 12.3 | -15.9 | . | . | . | .
CCCn1nc(C(=O)NNC(=O)C2CSC3(C)CCC(=O)N23)c2ccccc2c1=O (stereo not given) | 1.1 | . | -20.9 | 7.3 | -31.3 | -21.9 | . | . | . | .
CCOC(=O)c1c(-c2ccccc2)oc2ccc(OCC)cc12 | 4.3 | -12.9 | -27.7 | 14.2 | -40.3 | -14.9 | . | . | . | .
Cc1cc2c(c(=O)o1)[C@@]1(C(=O)N(C)c3ccccc31)C1=C(CCCC1=O)O2 | 0.1 | . | . | . | . | -6.4 | . | . | . | .
COc1cc(OC)cc(C(=O)Nc2cccc(-c3ccc(N4CCOCC4)nn3)c2)c1 | 11.4 | . | -12.5 | 5.3 | -26.2 | 54.6* | 35.3* | 39.1 | 5.7 | 7.6
O=C(NCCc1ccccc1)C(=O)NCC1CCNCC1 | . | -19.7 | -6.0 | 5.6 | -4.4 | . | . | . | . | .
CCCCNc1c(-c2ccc(-c3cccc(Cl)c3)cc2)nc2ccccn12 | 6.1 | . | 26.7 | 33.3 | -0.6 | 65.2*! | 30.7* | 27.4 | 19.3* | 14.3
COc1ccc(OC(=O)c2ccc(OC)c(S(=O)(=O)N3CCOCC3)c2)cc1 | 11.2 | -8.7 | . | . | . | 22.4 | . | . | . | .
COc1ccc(Nc2ncc(C(=O)N3CCN(Cc4ccccc4)CC3)c3ccccc23)cc1 | 18.2 | -0.8 | -9.1 | 5.0 | -24.6 | 67.4* | 33.4* | 51.5* | 14.1* | 13.2
COc1ccccc1OCCC(=O)NNC(=O)c1ccccc1F | 1.0 | . | -14.3 | 1.2 | -15.4 | 103.0* | -6.7 | -7.9 | 11.2 | 7.8
CN(C(=O)CSc1ccncc1)C1CCCN(Cc2ccccc2F)C1 (stereo not given) | 1.2 | -9.0 | -13.2 | 6.7 | -10.2 | -20.4 | . | . | . | .
COCC1CN(CCc2ccc(F)cc2)S(=O)(=O)c2c(OCCN3C(=O)[C@@H]4[C@H](C3=O)[C@@H]3C=C[C@H]4C3)cccc2O1 (stereo not given in full) | 17.8 | . | . | . | . | 63.0* | 36.4* | 58.2* | 9.2 | 12.1
COc1cc2ncnc(NCc3ccc(F)cc3)c2cc1OC | 5.4 | -18.0 | -12.5 | 11.7 | -8.7 | -5.4 | . | . | . | .
O=C(OCC(=O)N1CCN(C(=O)c2ccco2)CC1)c1cc(-c2ccccc2)nc2ccccc12 | 8.4 | -5.5 | -37.4 | 33.1 | -22.7 | 57.0* | 25.6* | 35.7 | 6.2 | 0.4
CCCCc1c(-c2ccccc2OC)ncn1Cc1ccc(Cl)cc1Cl | 3.7 | . | . | . | . | -14.0 | . | . | . | .
